Data from ChEMBL document CHEMBL6134899 (J Med Chem, 2025).
Activity calls are given as the source filed them. The calls are words filed in the database; no cut-off is given here.

Tests used:
[1] = target: Sodium-dependent noradrenaline transporter (Homo sapiens) (UniProt P23975); conditions: dose 10-100 nM
[2] = target: Sodium-dependent dopamine transporter (Homo sapiens) (UniProt Q01959); assay: Inhibition of DAT receptor (unknown origin) at 100 nM
[3] = target: Sodium-dependent serotonin transporter (Homo sapiens) (UniProt P31645); assay: Inhibition of SERT receptor (unknown origin) at 100 nM
Sequence of Sodium-dependent serotonin transporter (Homo sapiens) (P31645 whole entry, looked up): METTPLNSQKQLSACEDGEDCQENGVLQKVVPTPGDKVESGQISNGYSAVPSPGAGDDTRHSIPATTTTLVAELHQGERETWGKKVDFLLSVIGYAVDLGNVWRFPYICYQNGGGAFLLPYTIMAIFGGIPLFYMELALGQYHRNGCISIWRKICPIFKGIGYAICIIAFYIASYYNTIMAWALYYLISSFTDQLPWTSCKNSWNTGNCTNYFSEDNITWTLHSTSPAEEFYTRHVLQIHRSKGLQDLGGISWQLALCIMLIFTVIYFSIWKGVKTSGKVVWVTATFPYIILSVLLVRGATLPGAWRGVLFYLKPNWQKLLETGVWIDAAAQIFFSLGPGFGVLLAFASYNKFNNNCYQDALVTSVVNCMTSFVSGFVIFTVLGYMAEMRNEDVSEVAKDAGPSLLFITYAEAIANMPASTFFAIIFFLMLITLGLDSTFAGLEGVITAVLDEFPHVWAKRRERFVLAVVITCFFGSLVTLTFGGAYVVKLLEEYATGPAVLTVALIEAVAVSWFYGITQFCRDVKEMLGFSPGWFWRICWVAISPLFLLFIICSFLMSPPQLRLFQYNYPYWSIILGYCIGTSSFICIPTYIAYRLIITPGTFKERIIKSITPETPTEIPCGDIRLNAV

[4] = target: Sodium-dependent serotonin transporter (Homo sapiens) (UniProt P31645); assay: Displacement of [3H]imipramine from recombinant human SERT receptor expressed in CHO cells at 10 uM incubated for 60 mins by scintillation counting method; type: cell-based
Method in brief: (§1)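 Radioligand displacement run by a commercial provider, with test compound at 10 μM. Reported as mean ± SD of two independent measurements, each in duplicate.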

[5] = target: Sodium-dependent dopamine transporter (Homo sapiens) (UniProt Q01959); assay: Displacement of [3H]BTCP from recombinant human DAT receptor expressed in CHO cells at 10 uM incubated for 120 mins by scintillation counting method; type: cell-based
Method in brief: as §1

[6] = Acute toxicity in C57BL6/J mouse assessed as gastrointestinal distress at 1.0 to 10 mg/kg, ip; type: organism-based; conditions: in vivo, dose 1-10 mg/kg
Method in brief: (§2)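 Male mice, 12 weeks old, were handled for 10 days and rotarod-trained before dosing. Each received 1.0 or 10 mg/kg i.p. (n = 7) or vehicle, 0.5% DMSO (n = 6), at 1% body-weight volume. Animals were held 40 min in a separate cage, then observed during rotarod, light/dark box and rectal temperature tests for signs of toxicity. Sacrifice was 1 h post-dose.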

[7] = Acute toxicity in C57BL6/J mouse assessed as piloerection at 1.0 to 10 mg/kg, ip; type: organism-based; conditions: in vivo, dose 1-10 mg/kg
Method in brief: as §2

[8] = Acute toxicity in C57BL6/J mouse assessed as convulsions at 1.0 to 10 mg/kg, ip; type: organism-based; conditions: in vivo, dose 1-10 mg/kg
Method in brief: as §2

[9] = Drug accumulation in C57BL/6JRJ mouse adrenal gland at 5 mg/kg, iv followed by 1 week after washout period treated at 5 mg/kg, po followed by 1 week after washout period treated at 5 mg/kg, po measured after 30 mins; type: ADME, organism-based; conditions: in vivo, 168 h, time 1 weeks
Method in brief: (§3)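 The same four C57BL/6JRJ mice (2 male, 2 female) first had i.v. and then oral PK runs, each followed by 1 week washout. They were then gavaged with 5 mg/kg in saline at 5 mL/kg. At 30 min they were decapitated under isoflurane, and blood and tissues were harvested. Tissue levels were quantified by LC-ESI-MS/MS and given as mean ± SD of four mice.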

[10] = AUC in C57BL/6JRJ mouse at 5 mg/kg, iv measured up to 24 hrs; type: ADME, organism-based; conditions: in vivo
Method in brief: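 C57BL/6JRJ mice, 8–9 weeks old (2 male, 2 female), received 5 mg/kg (dose based on free salt MW) in 0.9% saline at 5 mL/kg by tail-vein injection after tail warming. Tail-vein blood microsamples (<20 μL) were taken at 5, 15, 30 min and 1, 1.5, 2, 4, 8 and 24 h, quantified by MRM LC-ESI-MS/MS, and reported as mean ± SD of four mice.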

[11] = Acute toxicity in C57BL6/J mouse assessed as hunched posture at 1.0 to 10 mg/kg, ip; type: organism-based; conditions: in vivo, dose 1-10 mg/kg
Method in brief: as §2

[12] = Drug accumulation in C57BL/6JRJ mouse brain at 5 mg/kg, iv followed by 1 week after washout period treated at 5 mg/kg, po followed by 1 week after washout period treated at 5 mg/kg, po measured after 30 mins; type: ADME, organism-based; conditions: in vivo, 168 h, time 1 weeks
Method in brief: as §3

Sequence of Sodium-dependent noradrenaline transporter (Homo sapiens) (P23975 whole entry): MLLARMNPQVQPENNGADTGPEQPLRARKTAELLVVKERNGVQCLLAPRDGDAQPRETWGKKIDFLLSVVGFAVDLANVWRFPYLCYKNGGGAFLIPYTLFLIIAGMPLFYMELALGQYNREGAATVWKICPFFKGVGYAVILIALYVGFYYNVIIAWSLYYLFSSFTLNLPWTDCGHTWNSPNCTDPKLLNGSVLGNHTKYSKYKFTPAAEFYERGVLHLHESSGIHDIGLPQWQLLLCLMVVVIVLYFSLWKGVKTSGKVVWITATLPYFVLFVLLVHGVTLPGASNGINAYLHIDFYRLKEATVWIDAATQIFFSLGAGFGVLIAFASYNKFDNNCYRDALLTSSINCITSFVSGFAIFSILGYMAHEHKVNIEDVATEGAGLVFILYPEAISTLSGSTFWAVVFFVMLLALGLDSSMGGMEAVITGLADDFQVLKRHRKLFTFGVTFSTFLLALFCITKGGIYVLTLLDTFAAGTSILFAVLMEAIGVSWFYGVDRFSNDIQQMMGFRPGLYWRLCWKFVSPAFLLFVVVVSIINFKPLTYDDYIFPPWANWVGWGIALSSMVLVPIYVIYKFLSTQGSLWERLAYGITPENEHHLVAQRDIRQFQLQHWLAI
Sequence of Sodium-dependent dopamine transporter (Homo sapiens) (Q01959 whole entry): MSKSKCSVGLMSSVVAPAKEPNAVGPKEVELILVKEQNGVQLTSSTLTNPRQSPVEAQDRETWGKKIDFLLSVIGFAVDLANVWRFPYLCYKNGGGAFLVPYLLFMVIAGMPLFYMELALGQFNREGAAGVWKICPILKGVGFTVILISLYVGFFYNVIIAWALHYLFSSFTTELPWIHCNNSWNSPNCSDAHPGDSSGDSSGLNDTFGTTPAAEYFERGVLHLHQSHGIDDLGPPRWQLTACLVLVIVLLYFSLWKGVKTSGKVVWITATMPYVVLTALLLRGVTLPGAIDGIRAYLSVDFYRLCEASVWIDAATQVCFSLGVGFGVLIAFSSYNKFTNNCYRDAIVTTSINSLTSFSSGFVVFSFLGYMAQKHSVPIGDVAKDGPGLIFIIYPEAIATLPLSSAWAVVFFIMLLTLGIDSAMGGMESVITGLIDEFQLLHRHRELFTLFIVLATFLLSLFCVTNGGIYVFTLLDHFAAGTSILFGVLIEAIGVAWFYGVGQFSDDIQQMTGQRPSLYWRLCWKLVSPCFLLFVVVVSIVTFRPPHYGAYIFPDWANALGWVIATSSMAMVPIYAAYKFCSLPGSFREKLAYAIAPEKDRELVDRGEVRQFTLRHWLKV

Compound | inhibition [1] | inhibition [2] | inhibition [3] | further results
Clc1cc(Cl)cc(CN2CCCC[C@H]3NCC[C@H]32)c1 | Active | Active | Active | –
Fc1cccc(CN2CCCC[C@H]3NCC[C@H]32)c1 | Active | Active | Active | –
c1ccc(CN2CCCC[C@@H]3NCCC[C@H]32)cc1 | – | – | – | Activity [4]: Active; Activity [5]: Active
Clc1ccccc1CN1CCCC[C@H]2NCC[C@H]21 | Active | Active | Active | –
c1ccc(CN2CCCC[C@@H]3NCCCC[C@H]32)cc1 | – | – | – | Activity [4]: Active; Activity [5]: Active
Brc1cccc(CN2CCCC[C@H]3NCC[C@H]32)c1 | Active | Active | Active | –
c1ccc(CN2CCCC[C@H]3NCCC[C@H]32)cc1 | – | – | – | Activity [4]: Active; Activity [5]: Active
Clc1ccc(CN2CCCC[C@H]3NCC[C@H]32)cc1 | Active | Active | Active | –
Clc1cccc(CN2CCCC[C@H]3NCC[C@H]32)c1 | Active | Active | Active | –
Clc1cccc(CN2CCCC[C@H]3NCC[C@H]32)c1Cl | Active | Active | Active | –
c1ccc(CN2CCCC[C@H]3NCC[C@H]32)cc1 | – | – | – | Activity [6]: Non-toxic; Activity [7]: Non-toxic; Activity [8]: Non-toxic; Drug uptake [9]: Active; AUC [10]: 47948 ng·min/mL; Activity [11]: Non-toxic; Drug uptake [12]: Active
